From PubChem BioAssay AID573 (SRMLSC, 2007)
Screen size: about 65,000 compounds; about 1,400 (2.2%) were called active.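 How the source made its calls: active means growth inhibition at or above a cutoff equal to the mean over every tested compound plus 3 SD (cut at about 60% in these data); inactive means the rest.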 Only a selection was taken, and actives are over-represented in it overall.

assay: growth inhibitors of E. coli tolC mutant, primary screen, strain BW25113 ΔtolC::kan, 384-well (AID 573); conditions: OD615, hits give high values, screened at 10 µM (by protocol);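 further: growth measured after 20 h incubation at 37 °C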
Outline: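 test system = E. coli BW25113 ΔtolC::kan bacteria | medium = LB with kanamycin 50 µg/mL | signal = OD at 615 nm | schedule = 37 °C, 20 h exposure | evaluation = % inhibition of E. coli growth | compound dosing = one dose of 10 µM final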

Growth inhibition, inactive:
Cc1cccc(C(=O)Nc2ccc(CC(=O)O)cc2)c1 -16%, CCSC1=C(C#N)C(=O)n2c1cc1c2CCCC1 11.6%, CC1=CC(C)(C)N(C(=O)CSc2nccn2C)c2cc(C)ccc21 5.87%, O=C(Nc1ccc(-c2nnc(-c3ccccc3)o2)cc1)c1ccc(Br)o1 -0.33%, CCCCCCn1c(CN2CCCCC2)nc2c1c(=O)n(C)c(=O)n2C -3.32%, COc1cccc(Nc2nnc(SCC(=O)N3CC(C)OC(C)C3)s2)c1 (stereo unspecified) 8.6%, O=C(Nc1ccccc1N1CCCCC1)c1ccc2nccnc2c1 28.8%, O.O.O.O=S(=O)([O-])OC[C@H]1O[C@@H](O[C@]2(COS(=O)(=O)[O-])O[C@H](OS(=O)(=O)[O-])[C@@H](OS(=O)(=O)[O-])[C@@H]2OS(=O)(=O)[O-])[C@H](OS(=O)(=O)[O-])[C@@H](OS(=O)(=O)[O-])[C@@H]1OS(=O)(=O)[O-].[Al] -6.62%, COc1ccc(N2CCN(Cc3cc(=O)oc4ccc5ccccc5c34)CC2)cc1 11.6%, CCOC(=O)C1C(=O)NC(N2CCN(c3ccccc3)CC2)=NC1c1ccco1 (stereo unspecified) -7.5%, COc1ccc(OC)c(S(=O)(=O)N(C)CC(=O)N2CCN(c3ccccc3)CC2)c1 8.54%, CCOC(=O)N1CCC(NC(=O)Cn2cc3c(n2)CCCCC3)CC1 -12.2%, CCOCCc1c(O)nc(SCC(=O)NCc2ccco2)[nH]c1=O -0.82%, CC(C(=O)N1CCOCC1)N1c2cccc3cccc(c23)S1(=O)=O (stereo unspecified) -2.26%, CCCn1c(=NC(C)=O)c(C(=O)OCC)cc2c(=O)n3ccccc3nc21 -3.58%, CCCc1cc(=O)n2[nH]c(SCc3ccccc3)nc2n1 11.2%, Cc1ccc(S(=O)(=O)N2CCC(C(=O)N[C@@H](C)C(=O)NCCc3ccccc3)CC2)cc1 -5.94%, O/N=C1\CC2(Cc3nonc31)OCCO2 -23.4%, CCCOC(=O)c1cc2ccccc2oc1=O -13.8%, CCn1cc(C(=O)NCc2ccc3c(c2)OCO3)c2cc(OC)c(OC)cc2c1=O -12.7%, c1nnc2c3c4c(sc3ncn12)CCC4 -4.55%, COc1ccc2nc(N3CCCC(O)C3)c(C#N)cc2c1 (stereo unspecified) 5.39%, CCOC(=O)C1=C(C)NC(C)=C(C(=O)OCC)C1C1=COCCO1 5.25%, COc1ccc(C2=NOC(C(=O)NCc3ccco3)C2)cc1OC (stereo unspecified) -12.4%, O=C(NCCCN1CCCCCC1)C1CC(=O)N(C2CCCC2)C1 (stereo unspecified) -11.7%, CC1CCCN(Cc2nc3c(c(=O)n(C)c(=O)n3C)n2CC(=O)c2ccccc2)C1 (stereo unspecified) 13.4%, Cc1ccc(Cn2c(C)nc3c(c2=O)c2nc4ccccc4nc2n3Cc2ccco2)cc1 29.2%, O=C(Nc1ccc(Cl)cn1)c1cnn2cccnc12 -3.45%, CCOC(=O)Cn1c(CN(Cc2ccccc2)Cc2ccccc2)nc2c1c(=O)[nH]c(=O)n2C 13%, O=C(Nc1ccc2c(c1)OCO2)C1CC(c2c(F)cccc2Cl)=NO1 (stereo unspecified) 18%, COCCn1c(C)cc(C(=O)CSc2ncnc3sc4c(c23)CCC4)c1C 0.17%, COc1ccccc1Nc1ncnc2c1oc1ccccc12 -1.75%, O=C(Nc1ccccc1F)C1C2C=CC3(O2)C1C(=O)N(c1cccnc1)C3C(=O)NC1CCCCC1 (stereo unspecified) -12.5%, CCOc1ccc2nc(NCCNS(=O)(=O)c3ccccc3)c(C#N)cc2c1 -0.48%, Cc1ccc(C)c(S(=O)(=O)N2CC(=O)Nc3ccccc32)c1 17.8%, O=C(Nc1ccccc1N1CCN(c2ccccc2)CC1)c1cccc(F)c1 17.8%, Cc1ccc2c(c1)c1ncnc(N3CCc4ccccc4C3)c1n2C 21.5%, c1csc(-c2nc(-c3ccncc3)no2)c1 1.08%, CS(=O)(=O)NCc1ccc(C(=O)NCc2ccccc2)cc1 -9.06%, CCOC(=O)c1c(C)[nH]c(C)c1C(=O)CSc1nc(N)cc(N)n1 -1.68%, CCOc1ccc(S(=O)(=O)n2ccnc2)c2ccccc12 3.73%, CCOC(=O)c1nnn(-c2nonc2OC)c1-c1ccccc1 8.09%, Cc1ccc(C)c(S(=O)(=O)n2cnc3ccccc32)c1 7.6%, CCN1CCCC1CNc1ncnc2c1[nH]c1ccc(F)cc12 (stereo unspecified) 3.38%, CCCOC(=O)C1=C(C)NC2=C(C(=O)C(C(=O)OC)C(C)C2)C1c1ccc(N(C)C)cc1 (stereo unspecified) 16%, COc1ccc(OC)c(CNC(=O)C2CCCN(c3nc4ccccc4o3)C2)c1 (stereo unspecified) 1.68%, Cc1ccc(OCc2nc(C#N)c(N3CCCC3)o2)cc1 5.67%, Cc1ccc(SCCN2C(=O)NC(C)(C)C2=O)cc1 13.1%, Cc1cc(=O)[nH]c(=S)[nH]1 -13.2%, O=C(NCc1ccco1)c1sc2cccc(F)c2c1Cl -1.49%

Growth inhibition, active:
CCCOc1ccc2c3c(c(=O)oc2c1OCCC)CCC3 73%, CC(C)Cn1c(N)c(C(=O)NCc2cccs2)c2nc3ccccc3nc21 79.5%, CCOC(=O)c1c(NC(=O)CSc2nnc(C)c(=O)[nH]2)sc2c1CCC2 66.5%, COc1ccc(OC)c2sc(NC(=O)C3COc4ccccc4O3)nc12 (stereo unspecified) 70.5%, Cc1nc2c(-c3ccccc3)c(C)[nH]n2c(=O)c1Cl 98%, COc1ccc2c(c1)OC(O)(C(F)(F)C(F)F)CC2=O (stereo unspecified) 100%, Cc1ccccc1-c1nc(CS(=O)(=O)CC(=O)N2CCc3ccccc3C2)c(C)o1 63%, O=C1NC(Nc2nc3ccccc3s2)(C(F)(F)F)C(=O)N1C1CCCCC1 (stereo unspecified) 100%, CCOc1cc(C)c(Cl)cc1S(=O)(=O)n1nnc2ccccc21 63.4%, CCCCCn1c(SCCC(C)C)nc2c1c(=O)[nH]c(=O)n2C 64.3%, Cc1nc2nc(COc3ccccc3)[nH]n2c(=O)c1Cc1ccccc1 100%
